From PMC5203969 (Clinical cancer research : an official journal of the …, 2016)
Where two headings read alike, the source gives them in different places.

Columns and labels:
[1] = system: HCC78 NSCLC cell line; test: Proliferation of HCC78 NSCLC cell line; type: cell-based, human
Summary of the method: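 HCC-78 cells were obtained from ATCC (STR-authenticated) and passaged under 6 months. Cells were exposed to test compound for 72 hours, and viability was read by CellTiter Glo luminescence.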

[2] = system: Parental Ba/F3 cells; test: Proliferation of parental Ba/F3 cells grown in the presence of IL-3; type: cell-based, murine; conditions: read-out: IC50 Parental Ba/F3
Summary of the method: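 Parental Ba/F3 cells are immortalized murine bone-marrow pro-B cells. They were incubated with test compound for 72 hours, and viability was measured by CellTiter Glo. Final DMSO was under 0.5%.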

[3] = system: CUTO-3 cells; test: Proliferation of CUTO-3 tumor cells; type: cell-based, human
[4] = system: NTRK1 autophosphorylation in NIH-3T3 cells transformed with FLAG-tagged CD74-NTRK1; type: cell-based; conditions: 6 hours, western blot
[5] = system: NTRK1 autophosphorylation in CUTO-3 cells (MPRIP-NTRK1); test: Western blot of NTRK1 autophosphorylation in CUTO-3 cells; type: cell-based, human; conditions: 6 hours, dovitinib at 1000 nM
Summary of the method: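 CUTO-3 cells (MPRIP-NTRK1, patient-derived) were treated with inhibitor for 6 hours. They were lysed for 30 min in 0.1% Triton X-100 plus protease inhibitor. Lysates were run on 4–12% Bis-Tris gels and transferred to PVDF. Membranes were blocked in 5% milk, then probed with primary antibody at 1:1,000 and secondary at 1:5,000.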

[6] = system: F589V CD74-NTRK1; type: cell-based; conditions: 293 cells transiently transfected with wild-type and F589V CD74-NTRK1
[7] = system: ROS1 autophosphorylation and ERK in CD74-ROS1 wild-type transformed Ba/F3 cells; test: Western blot of ROS1; type: cell-based, murine
[8] = system: ROS1 autophosphorylation and ERK in CD74-ROS1 G2032R transformed Ba/F3 cells; test: Western blot of ROS1; type: cell-based, murine
[9] = system: ROS1 autophosphorylation and ERK in CD74-ROS1 L2026M transformed Ba/F3 cells; test: Western blot of ROS1; type: cell-based, murine
[10] = biological target: Ba/F3 cells transformed with CD74-ROS1 (wild-type) (Homo sapiens, UniProt P04233+P08922); test: Proliferation of Ba/F3 cells transformed with CD74-ROS1 wild-type; type: cell-based, murine; conditions: peak plasma level obtained through FDA-approved oral dosing
Sequence of Ba/F3 cells transformed with CD74-ROS1 (wild-type) (P08922 1883-2347 limits assumed, one chain of several): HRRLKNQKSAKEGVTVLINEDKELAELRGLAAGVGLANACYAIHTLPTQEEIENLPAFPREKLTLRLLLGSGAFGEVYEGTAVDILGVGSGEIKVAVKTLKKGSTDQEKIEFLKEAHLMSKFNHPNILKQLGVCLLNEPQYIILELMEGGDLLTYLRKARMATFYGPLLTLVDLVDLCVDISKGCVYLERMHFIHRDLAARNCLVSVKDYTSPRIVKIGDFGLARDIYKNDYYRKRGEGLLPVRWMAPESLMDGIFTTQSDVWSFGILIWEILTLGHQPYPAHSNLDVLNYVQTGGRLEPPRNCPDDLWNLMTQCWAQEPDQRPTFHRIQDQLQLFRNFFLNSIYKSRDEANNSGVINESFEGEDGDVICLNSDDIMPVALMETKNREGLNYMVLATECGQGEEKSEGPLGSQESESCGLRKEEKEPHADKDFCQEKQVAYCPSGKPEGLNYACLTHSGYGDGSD

[11] = system: medullary thyroid cancer; conditions: cited from earlier work
[12] = system: prostate cancer; conditions: cited from earlier work
[13] = system: RET-rearranged NSCLC; conditions: of 3 patients with RET-rearranged NSCLC; cited from earlier work
[14] = system: ROS1-rearranged metastatic lung adenocarcinoma; test: Treatment of one patient with ROS1-rearranged metastatic lung adenocarcinoma
[15] = system: ROS1-rearranged NSCLC; conditions: phase II; cited from earlier work
[16] = observed in clinical trials; cited from earlier work
[17] = Homo sapiens, HCC78, read-out: IC50 inhibition of the HCC78 NSCLC cell line
[18] = read-out: IC50 inhibition of CUTO-3 cells, proliferation
[19] = Homo sapiens, CUTO-3, read-out: IC50 inhibition of CUTO-3 cells, proliferation

## CCc1cc2c(cc1N1CCC(N3CCOCC3)CC1)C(C)(C)c1[nH]c3cc(C#N)ccc3c1C2=O [Alectinib]
[1]; [17]
  IC50: 750 nM

## Cc1cc(N2CCOCC2)cc2[nH]c(-c3c(NC[C@@H](O)c4cccc(Cl)c4)cc[nH]c3=O)nc12 [BMS-536924]
[2]; parental Ba/F3 cells, 72 hours
  IC50: 2.75 µM
[3]; [18]
  IC50: 34 nM
[4]
  inhibition of NTRK1 autophosphorylation: inhibit NTRK1 autophosphorylation
[5]
  inhibition of NTRK1 autophosphorylation: inhibited NTRK1 autophosphorylation
[6]
  effect of F589V mutation on inhibition of NTRK1 autophosphorylation: did not affect inhibition of NTRK1 autophosphorylation

## COc1cc(N2CCC(N3CCN(C)CC3)CC2)ccc1Nc1ncc(Cl)c(Nc2ccccc2P(C)(C)=O)n1 [Brigatinib, brigatinib]
[1]; [17]
  IC50: 2200 nM
[7]
  phosphorylation of ROS1 and ERK: inhibits the phosphorylation of ROS1 and ERK
[8]
  phosphorylation of ROS1 and ERK: less activity seen
[9]
  phosphorylation of ROS1 and ERK: inhibits the phosphorylation of ROS1 and ERK

## COc1cc2nccc(Oc3ccc(NC(=O)C4(C(=O)Nc5ccc(F)cc5)CC4)cc3)c2cc1OC [Cabozantinib, cabozantinib]
[10]
  fold by which inhibitory concentrations are below the peak plasma level: ~ 50 fold
[1]; [17]
  IC50: 1360 nM
[7]
  phosphorylation of ROS1 and ERK: a decrease is seen in the phosphorylation of ROS1 and ERK
[8]
  phosphorylation of ROS1 and ERK: a decrease is seen in the phosphorylation of ROS1 and ERK
[9]
  phosphorylation of ROS1 and ERK: a decrease is seen in the phosphorylation of ROS1 and ERK
[11]; medullary thyroid cancer study
  patients with dose-reductions: 79%
[11]; medullary thyroid cancer, vs. 4 months placebo
  progression-free survival: 11.2 months
[11]; medullary thyroid cancer
  patients with doses held: 65%
[11]; phase III thyroid cancer study
  patients with discontinuation due to adverse events: 16%
[12]; 40 mg group
  discontinuation rate: 18%
  rate of dose reduction: 31%
[12]; 100 mg group
  discontinuation rate: 25%
  rate of dose reduction: 84%
[13]
  patients with a partial response: 2 patients
  patients with stable disease: 1 patient
[14]; 4 weeks after initiation of cabozantinib, from 1.7 cm
  right lower lobe lesion size on CT: 1.4 cm
[14]; single patient, after approximately 3 weeks on treatment
  fatigue: grade II
[14]; single patient, after approximately 3 weeks on treatment, 140 to 80 mg daily
  palmar-plantar erythrodysesthesia: grade III

## Cc1cc(Nc2ncc(Cl)c(Nc3ccccc3S(=O)(=O)C(C)C)n2)c(OC(C)C)cc1C1CCNCC1 [Ceritinib]
[1]; [17]
  IC50: 530 nM

## C[C@@H](Oc1cc(-c2cnn(C3CCNCC3)c2)cnc1N)c1c(Cl)ccc(F)c1Cl [Crizotinib, crizotinib]
[3]; Homo sapiens, CUTO-3, read-out: IC50 inhibition of CUTO-3 cells
  IC50: 462 nM
[1]; [17]
  IC50: 1600 nM
[7]
  phosphorylation of ROS1 and ERK: inhibits the phosphorylation of ROS1 and ERK
[15]
  progression-free survival: 19.2 month
  response rate: 72%

## CN1CCN(c2ccc(C(=O)Nc3n[nH]c4ccc(Cc5cc(F)cc(F)c5)cc34)c(NC3CCOCC3)c2)CC1 [Entrectinib, entrectinib]
[1]; [17]
  IC50: 450 nM
[7]
  phosphorylation of ROS1 and ERK: only effective at blocking activity of wild-type ROS1 signaling
[8]
  phosphorylation of ROS1 and ERK: only effective at blocking activity of wild-type ROS1 signaling
[9]
  phosphorylation of ROS1 and ERK: only effective at blocking activity of wild-type ROS1 signaling

## COc1cc2c(Oc3ccc(NC(=O)C4(C(=O)Nc5ccc(F)cc5)CC4)cc3F)ccnc2cc1OCCCN1CCOCC1 [Foretinib, foretinib]
[1]; [17]
  IC50: 460 nM
[7]
  phosphorylation of ROS1 and ERK: a decrease is seen in the phosphorylation of ROS1 and ERK
[8]
  phosphorylation of ROS1 and ERK: a decrease is seen in the phosphorylation of ROS1 and ERK
[9]
  phosphorylation of ROS1 and ERK: a decrease is seen in the phosphorylation of ROS1 and ERK

## C[C@H]1Oc2cc(cnc2N)-c2c(nn(C)c2C#N)CN(C)C(=O)c2ccc(F)cc21 [PF-06463922]
[1]; read-out: IC50 inhibition of the HCC78 NSCLC cell line, proliferation
  IC50: > 10000 nM
[7]
  phosphorylation of ROS1 and ERK: inhibited wild-type and L2026M mutant ROS1 autophosphorylation and ERK activation
[8]
  phosphorylation of ROS1 and ERK: little effect on signaling
[9]
  phosphorylation of ROS1 and ERK: inhibited wild-type and L2026M mutant ROS1 autophosphorylation and ERK activation

## CN1CCN(c2ccc3nc(-c4c(N)c5c(F)cccc5[nH]c4=O)[nH]c3c2)CC1 [dovitinib, Dovitinib]
[2]; Mus musculus, BaF3, 72 h
  IC50: 4.2 µM
[3]; [19]
  IC50: 170 nM
[4]
  inhibition of NTRK1 autophosphorylation: weaker than would be suggested by its IC50 value
[5]
  inhibition of NTRK1 autophosphorylation: partial inhibition
[16]
  peak plasma level with oral dosing: 568 nM

## C[C@]12O[C@H](C[C@]1(O)CO)n1c3ccccc3c3c4c(c5c6ccccc6n2c5c31)CNC4=O [lestaurtinib, Lestaurtinib]
[2]; Mus musculus, BaF3, 72 h
  IC50: 3.4 µM
[3]; [19]
  IC50: 3.5 nM
[3]; [18]
  IC50: 3 nM
[4]
  inhibition of NTRK1 autophosphorylation: inhibit NTRK1 autophosphorylation
[5]
  inhibition of NTRK1 autophosphorylation: inhibited NTRK1 autophosphorylation
[6]
  effect of F589V mutation on inhibition of NTRK1 autophosphorylation: did not affect inhibition of NTRK1 autophosphorylation
